Test system: MS2 coat protein
Test: apparent Kd, MS2 coat protein; higher = weaker binding; RNA-MaP array; FMN 200 µM where present
Outline: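 Stalled E. coli RNA polymerase produced the designs on Illumina sequencing-chip clusters. SNAP-549-labelled MS2 coat protein was added from 0.7 or 1.5 nM, doubling to 3 µM, without and then with constant ligand, in 100 mM Tris-HCl pH 7.5, 80 mM KCl, 4 mM MgCl2, BSA, DTT, yeast tRNA and Tween-20. The apparent Kd is the median of filtered per-cluster fits of green signal normalised to red-channel RNA signal and control-cluster median Fmax.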

[1] = designed as: OFF switch for flavin mononucleotide, no ligand
[2] = ligand present: flavin mononucleotide, designed as: OFF switch for flavin mononucleotide
[3] = ligand present: flavin mononucleotide, designed as: ON switch for flavin mononucleotide
[4] = designed as: ON switch for flavin mononucleotide, no ligand

AAAUAGUUAGGAUAUACAUGAGGAUCACCCAUGUAGGGUUCAGUCAUGCAGAAAAUGCGUAGAAGGAACUAUCC
apparent Kd [1]: 18.4 nM
apparent Kd [2]: 16.7 nM

GUUAUUAACAAGAAGGCAUACAUGAGGAUCACCCAUGUUCUACAUGGAUAAUGAGGAUAUUGCUAAUACAUGAGGAUCACCCAG
apparent Kd [1]: 72 nM
apparent Kd [2]: 66.9 nM

GAGUGCUGAGGAUAUACAUGAGGAUCACCCAUGUGCUUCAGCUAGGAGACUAGCAUUGGUAGAAGGCAGUACUC
apparent Kd [1]: 11.2 nM
apparent Kd [2]: 46 nM

UGUCGGAUGUAGAAGGGUAGUACAUGAGGAUCACCCAUGUUAACAUGGAAUACAGGAUAUGCGUAUAGUUUUUAUUAAAUUAUA
apparent Kd [1]: 108 nM
apparent Kd [2]: 44.3 nM

CCCUGAUCGAGAGGUAGGAGUGGUAGAAGGCGACCGGUGCCAGAUGACAUGAGGAUCACCCAUGUCGAGGAUAUACCACAGAAU
apparent Kd [1]: 7.6 nM
apparent Kd [2]: 11.5 nM

UUUGACCUAGGAUAUACAUGAGGAUCACCCAUGUUCCGGUGGGUUAACGACAACCUCAGUAGAAGGAGGAGCUU
apparent Kd [1]: 31.8 nM
apparent Kd [2]: 58.9 nM

UACAGCUUGACAGGAUAUACAUGUCAGCGAAAGCUGACUAUCUUAAUAACAUGAGGAUCACCCAUGUAGAAGGGUCGAGCUGUA
apparent Kd [1]: 16.8 nM
apparent Kd [2]: 26.6 nM

UUGCGGUAGGAGAAGGACAGAGGCUUCAUUACAUACAUGAGGAUCACCCAUGUAGGAUAUCCUACCUAACGCGGACUCCUCCUG
apparent Kd [1]: 10.7 nM
apparent Kd [2]: 20.1 nM

AAUAAACAUGAGGAUCACCCAUGUCAGGAUAUGCGUCUAUCCUUAUACCAUAGAUACGGCAGAAGGGACUAAUA
apparent Kd [1]: 24.9 nM
apparent Kd [2]: 31 nM

CCCACGAAAGUCGAACGAUGAUGGAGAAGGACAAUAACAUGACAUGAGGAUCACCCAUGUGCCAUGUAGGAUAUCCAUCAUGGG
apparent Kd [1]: 7.49 nM
apparent Kd [2]: 6.78 nM

UUCGAGCCAAGGCUCGCGAGUACACAGGAUAUGGAAAGUCACAUGAGGAUCACCCAUGUCCAAAACCAGAAGGGUGAGACUAAG
apparent Kd [3]: 70.4 nM

CUUUUGUGAGGAUAUUAGUAGUAAAAAAAUAAAAUUACUACUGAGAAGGCACAUGAGGAUCACCCAUGUUCUUC
apparent Kd [1]: 19 nM
apparent Kd [2]: 98.1 nM

UCUUAUCUAGGAUAUCCACCUCCUCACAUGAGGAUCACCCAUGUGCAGAACAACGGUCUCGGAGAAGGAGGUAUUG
apparent Kd [1]: 25.9 nM
apparent Kd [2]: 25.3 nM

GCCAACUAAUGAGGAUAUGGCACCUUAUUGGUGCCAGAAGGCAUGUCAAUUGACAUGAGGAUCACCCAUGUAUUAUAGUUGGCG
apparent Kd [4]: 878 nM
apparent Kd [3]: 109 nM

CAGUUGGGCUCAGGAUAUCGGGUUUAACAUGAGGAUCACCCAUGUCGUCCGCGAAAGCGGAAUCACGAGAAGGGAGACCAGCGA
apparent Kd [4]: 9.12 nM
apparent Kd [3]: 6.42 nM

GUAAUAAAGAUCCAAUUAUACUACAUGAGGAUCACCCAUGUGCAGGAUAUCGAGAGUUUAUAAUUCGAGAAGGGCAAAUUCAUU
apparent Kd [1]: 73 nM
apparent Kd [2]: 159 nM

AUACUCAUGUAAGGAUAUGCAGCCGUUUCGGCUGCAGAAGGUACUAUAAUACAUGAGGAUCACCCAUGUCUUUUUAAUUUAGAC
apparent Kd [4]: 153 nM
apparent Kd [3]: 39.9 nM

ACAAAUUACUACCAGACAUGAGGAUCACCCAUGUCUCCACCCAGAAGGGCGACUCUGAGCACAGCGCAGGAUAUGGGUGUUCCA
apparent Kd [4]: 59.8 nM
apparent Kd [3]: 13.5 nM

GGAUGAUUAAUAGGAUAUUAUUUGUAAAAUGGUUAAGAAGGAUUAAUGAUUUAAACGACCAGAUACAUGAGGAUCACCCAUGUA
apparent Kd [4]: 24.4 nM
apparent Kd [3]: 21.9 nM

AACAUGCUAGGAUAUACAAGACAAAUUGGGCAUCCGCAUGGACAUGAGGAUCACCCAUGUAGAAGGAGUAUAAA
apparent Kd [1]: 167 nM
apparent Kd [2]: 278 nM
